HTRA1 inhibitor: blocks human HTRA1 serine peptidase; Q92743; recombinant HTRA1, FP-rhodamine activity-based probe, fluorescence polarization; inhibition, % at 5.96 µM; actives 0.5% (n = 340,000); AID 504803; in the data active = inhibition above about 36%
Target sequence (Q92743 whole entry, looked up): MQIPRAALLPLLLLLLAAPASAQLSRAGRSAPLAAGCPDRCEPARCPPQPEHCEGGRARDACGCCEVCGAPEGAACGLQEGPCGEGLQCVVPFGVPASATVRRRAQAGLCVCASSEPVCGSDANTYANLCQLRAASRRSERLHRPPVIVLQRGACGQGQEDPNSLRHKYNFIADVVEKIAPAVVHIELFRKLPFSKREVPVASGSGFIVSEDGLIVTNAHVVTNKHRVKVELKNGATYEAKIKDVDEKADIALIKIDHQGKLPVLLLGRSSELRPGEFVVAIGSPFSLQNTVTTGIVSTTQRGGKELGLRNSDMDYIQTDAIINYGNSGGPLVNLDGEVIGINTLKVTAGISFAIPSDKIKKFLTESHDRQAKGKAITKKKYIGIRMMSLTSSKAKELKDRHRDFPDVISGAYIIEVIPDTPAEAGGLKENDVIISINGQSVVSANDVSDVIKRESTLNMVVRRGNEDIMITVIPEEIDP
TDP2 absorb: blocks human TDP2 phosphodiesterase activity | O95551 | recombinant TDP2, T5PNP hydrolysis, p-nitrophenol absorbance 415 nm | inhibition, % at 12.8 µM | actives 0.34% (n = 370,000) | AID 720702;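 active = inhibition above the mean of all tested compounds plus 3 SD, set per campaign, cut at about 25% in these data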
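Incubation: 2 h at 37 °C; Test system: recombinant human TDP2; Quantity: enzyme 120 nM; Read-out basis: percent inhibition; Medium: 50 mM Tris-HCl pH 7.5 with Mg2+, KCl, DTT, BSA; Repeats: single replicate; Compound: 12.8 µM single point, 1% DMSO; Signal: epi absorbance; Reagent: 5 mM T5PNP chromogenic substrate; Benchmarks: no-enzyme high, DMSO-plus-enzyme low.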
SIAE primary: inhibitors of human sialic acid acetylesterase SIAE; SIAE FP-Rh probe binding, fluorescence polarization; actives 0.69% (n = 370,000); Q9HAT2; inhibition, % at 9.66 µM;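 active = inhibition above a cutoff: mean of compounds within the control limits plus 3 SD of those, cut at about 17% in these data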
LEDGF integ inh: blocks HIV-1 LEDGF/p75-dependent DNA integration. TR-FRET IN-LEDGF/p75 DNA integration, Eu/Cy5. inhibition, % at 3.7 µM. actives 0.64% (n = 370,000);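 active = inhibition above the screen-wide mean plus 3 SD, cut at about 13% in these data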;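 note: signal is the Cy5 over europium emission ratio at 671 and 618 nm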
ABHD4 inh: inhibitors of mouse ABHD4. purified mABHD4, FP-Rh probe fluorescence polarization. actives 0.54% (n = 370,000). Q8VD66. inhibition, % at 8.92 µM;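 active = inhibition exceeding the mean over every tested compound plus 3 SD, cut at about 30% in these data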
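Assay system: mABHD4 protein; medium: HEPES pH 7.0, NaCl, Pluronic buffer; dosing: 8.92 µM, single dose; schedule: 45 min + 60 min at 25 °C; signal: FP readout, ex 525 nm / em 598 nm; read-out: normalized percent inhibition of probe labeling; repeats: single replicate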
TCR-CD3 inh: inhibitors of human TCR-CD3 interaction; TAMRA-labeled TCR probe fluorescence, biochemical; inhibition, % at 9.4 µM; actives 0.37% (n = 360,000); in the data active = inhibition above about 19%;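 note: recombinant mutant TCR 2C K166C tagged with TAMRA read by polarization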
HTRA1 conf: confirmation of human HTRA1 inhibitors; shares compounds with HTRA1 inhibitor; recombinant HTRA1, FP-rhodamine activity-based probe, fluorescence polarization; inhibition, % at 5.96 µM; actives 66% (n = 1,600); AID 540248;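 active = mean inhibition over three repeats above a set limit taken from the earlier primary screen, cut at about 37% in these data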;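 note: inhibitors block probe binding so polarization drops and inhibition rises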
Hits are given with their value; . = inactive; / = not tested or not shown. The list is not random: actives were taken first. Their share in the collection is about 2.2%.

SMILES | HTRA1 inhibitor | TDP2 absorb | SIAE primary | LEDGF integ inh | ABHD4 inh | TCR-CD3 inh | HTRA1 conf
COc1ccc(C=NNc2ccc(S(=O)(=O)Nc3ccccc3C(=O)O)cc2[N+](=O)[O-])c(OC)c1 | 46.6 | / | / | / | / | / | 39.2
O=C1C(Cl)=C(N2CCCCC2)C(=O)C(Cl)=C1c1cnc(N2CCCCC2)s1 | 71.3 | / | / | / | / | / | .
COc1cccc(NS(=O)(=O)c2ccc3c(c2)C2C=CCC2C(c2ccc(C(=O)O)cc2)N3)c1 (configuration not stated) | 49.0 | . | . | 43.8 | . | . | .
Cc1cc(C)c2nc(NNC(=O)c3ccc(S(=O)(=O)N4CCCC(C)C4)cc3)sc2c1 (configuration not stated) | 50.9 | . | . | . | . | . | 53.8
CC(=O)Nc1ccc(NC(=O)N2CCCCC2)cc1 | . | . | . | . | . | . | /
CCOC(=O)c1sc(NC(=O)CNCc2cccnc2)c(C(=O)OCC)c1C | . | . | . | . | . | . | /
Cc1cc2cc(CNC(=S)NC3CCCCC3)ccc2n1C | 40.5 | . | . | . | . | . | .
CN(C)CCCNc1cc(C(C)(C)C)nc2c(-c3ccccc3)cnn12 | 36.5 | . | . | . | . | . | .
O=C(CCNS(=O)(=O)c1ccc(Cl)cc1)N1CCN(c2ncccn2)CC1 | . | . | . | . | . | . | /
CN(C)S(=O)(=O)c1cccc(C(=O)NCC2(N3CCOCC3)CCCCC2)c1 | . | . | . | . | . | . | /
CCCCNc1c2c3c(cccc3n(C)c1=O)C(=O)c1ccccc1-2 | 67.7 | / | / | / | / | / | 69.8
CCC(=O)NC(c1ccc(C)cc1)c1cc([N+](=O)[O-])c2cccnc2c1O (configuration not stated) | 37.5 | . | . | . | . | . | 71.1
Cc1nnc(-c2ccccc2)c(=O)n1/N=C/c1c(O)ccc2ccccc12 | 37.2 | . | . | . | . | . | .
COc1ccccc1NC(=S)NCc1ccc2c(c1)cc(C)n2C | 37.9 | . | . | . | . | . | .
CCCSc1nnc(-c2ccco2)n1C | / | . | . | . | . | / | /
CS(=O)(=O)Nc1cccc(C2=NN(C(=O)CCCC(=O)O)C(c3cccs3)C2)c1 (configuration not stated) | . | . | . | . | . | . | /
CCN(C(=O)COC(=O)c1ccc(Cl)c(S(=O)(=O)N2CCCCC2)c1)C1CCS(=O)(=O)C1 (configuration not stated) | . | . | . | . | . | . | /
COC(=O)[C@@H]1CCCN1C(=O)c1ccc(OC2CCN(Cc3ccccn3)CC2)cc1 | . | . | . | . | . | . | /
COC(=O)C1=C(C)N(Cc2cccc(C(F)(F)F)c2)C(=NCc2ccc(C(F)(F)F)cc2)NC1c1cccc(C(F)(F)F)c1 (configuration not stated) | / | . | . | . | . | . | /
O=C(O)c1ccc2c(c1)[C@@H]1C=CC[C@@H]1[C@H](c1ccccn1)N2 | 46.5 | 25.8 | 17.3 | 94.8 | 70.3 | 24.8 | .
CCOC(=O)C1CCCN(C(=O)c2ccccc2OC(F)(F)F)CC1 (configuration not stated) | / | . | . | . | . | . | /
Cc1c2c(=O)n(-c3nc4ccccc4s3)nc-2cc(O)n1Cc1ccccc1 | 47.1 | / | / | / | / | / | 56.8
COc1ccc(C(C)(C)C)cc1N1C(=O)[C@@H]2CSCCS(=O)(=O)N2C1=O | / | . | . | . | . | . | /
COc1ccc(NC(=O)c2cc(C3CCCCN3C(=O)OCCF)on2)c(C)c1 (configuration not stated) | / | . | . | . | . | . | /
Oc1cc(Nc2ccncc2)cc2cccnc12 | 43.0 | . | . | . | . | . | 37.1
SMILES | HTRA1 inhibitor | TDP2 absorb | SIAE primary | LEDGF integ inh | ABHD4 inh | TCR-CD3 inh | HTRA1 conf
CN(C)c1ccc2c(c1)OC(N)=C(C#N)C2c1cccc(F)c1 (configuration not stated) | . | / | / | / | / | / | /
Cc1cc(N2CCN(C(=O)OC(C)(C)C)C[C@H]2C)ccc1N1C[C@@H](C)O[C@@H](C)C1 | / | . | . | . | . | . | /
Cc1cc(C)c2nc(NNC(=O)c3ccc(S(=O)(=O)N4CC(C)CC(C)C4)cc3)sc2c1 (configuration not stated) | 53.6 | . | . | 14.9 | . | . | 60.8
COc1ccc(N(C(=O)Cn2nnc(-c3ccc(Cl)cc3)n2)C(C(=O)NCC2CCCO2)c2ccc(C)cc2)cc1 (configuration not stated) | . | . | . | . | . | . | /
C[C@@H](NC(=O)[C@H]1O[C@@H](n2cnc3c(N)ncnc32)[C@H](O)[C@@H]1O)c1cccc2ccccc12 | / | . | . | . | . | . | /
C[C@@H]1CNCCN1c1ccc(N2CCN(Cc3ccccc3)[C@@H](C)C2)c(C#N)c1 | / | . | . | . | . | . | /
O=C(NN=C1CCN(Cc2ccccc2)CC1)c1ccccc1O | . | . | . | . | . | . | /
Cc1cccc2sc(NNC(=O)c3ccc(S(=O)(=O)N4CC(C)CC(C)C4)cc3)nc12 (configuration not stated) | 59.9 | . | . | . | . | . | 40.7
CCOC(=O)C1(C)CCN1C(=O)c1cc(-c2ccc(Cl)cc2)oc1C (configuration not stated) | / | . | . | . | . | . | /
CCOc1cc(/C=C2\C(=O)N(c3nc(-c4ccc(Br)cc4)cs3)N=C2c2ccccc2)ccc1O | 39.8 | / | / | / | / | / | 46.9
COc1cc(C(=O)N/N=C/c2ccc(OC(=O)c3ccccc3)c(OC)c2)ccc1O | . | . | . | . | . | . | /
CCCC(=O)NC(c1ccco1)c1cc([N+](=O)[O-])c2cccnc2c1O (configuration not stated) | 50.5 | . | . | . | . | . | 65.8
Cc1ccc(NC(=O)COC(=O)C2CCC2)cc1S(=O)(=O)N1CCOCC1 | . | . | . | . | . | . | /
Cc1ccsc1C=Nc1ccc(O)cc1 | 51.4 | / | / | / | / | / | .
CCN(CC)c1ccc(N=Cc2ccccc2[N+](=O)[O-])cc1 | 53.4 | . | . | 15.1 | 46.7 | . | 146.2
O=C(/C=C/c1ccccc1)NC(=S)NNC(=O)c1cccnc1 | . | . | . | . | . | . | /
Cc1cc2cc(CNC(=S)NCc3ccccc3)ccc2n1C | 49.1 | . | . | . | . | . | .
Fc1ccc2nc(-c3ccc(CN4CCC5(CC4)CNc4ccccc45)cc3)c(-c3ccccc3)nc2c1 | / | . | . | . | . | . | /
Cc1ccc2nc(NNC(=O)c3ccc(S(=O)(=O)N4CCc5ccccc5C4)cc3)sc2c1 | 48.9 | . | . | . | . | . | .
CC(=O)NC(c1ccc(F)cc1)c1cccnc1 (configuration not stated) | . | . | . | . | . | . | /
CN1CCN(CC(=O)N2CCn3c4c(c5cc(C6CCCCC6)ccc53)CCCC42)CC1 (configuration not stated) | 41.5 | / | / | / | / | / | 53.9
COc1ccc2[nH]c(=O)c(C(=O)O)cc2c1 | . | . | . | . | . | . | /

From PubChem
